In ChEMBL document CHEMBL3526002, “Tissue distribution and identification of radioactivity components at elimination phase after oral administration of [¹⁴C]CS-1036, an α-amylase inhibitor, to rats” (Drug Metab Dispos, 2013):

How the values were obtained:
Parameters in all cases: dose 5 mg/kg, dosed compound name [14C]CS-1036, route oral
Settings in all cases: in vivo
Zone of skin = assay: Drug uptake in albino F344/DuCrlCrlj rat skin at 5 mg/kg, po after 4 hrs by liquid scintillation counting; format: ADME, organism-based
Blood [1] = assay: Drug uptake in albino F344/DuCrlCrlj rat blood at 5 mg/kg, po after 8 hrs by liquid scintillation counting; format: ADME, organism-based
In short: (§1)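 Male rats (159–167 g; n = 3) received a single oral dose of [14C]CS-1036 at 5 mg/kg. Blood was drawn from the abdominal aorta at 1, 4, 8, 24, 72, 168 and 336 h. Radioactivity was counted by LSC with external-standard efficiency correction. Results are expressed as ng equivalent/ml from the specific activity and sample volume; mean + S.D.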

Liver [2] = assay: Drug uptake in albino F344/DuCrlCrlj rat liver at 5 mg/kg, po after 8 hrs by liquid scintillation counting; format: ADME, organism-based
[3] = Drug uptake in albino F344/DuCrlCrlj rat skeletal muscle at 5 mg/kg, po after 8 hrs by liquid scintillation counting; format: ADME, organism-based, Muscle tissue
Aorta [4] = assay: Drug uptake in albino F344/DuCrlCrlj rat aorta at 5 mg/kg, po after 8 hrs by liquid scintillation counting; format: ADME, organism-based
Kidney [5] = assay: Drug uptake in albino F344/DuCrlCrlj rat kidney assessed as ng equivalent of CS-1036 at 5 mg/kg, po after 1 hr by liquid scintillation counting; format: ADME, organism-based
Cerebellum [6] = assay: Drug uptake in albino F344/DuCrlCrlj rat cerebellum assessed as ng equivalent of CS-1036 at 5 mg/kg, po after 72 hrs by liquid scintillation counting; format: ADME, organism-based
Spleen [7] = assay: Drug uptake in albino F344/DuCrlCrlj rat spleen assessed as ng equivalent of CS-1036 at 5 mg/kg, po after 4 hrs by liquid scintillation counting; format: ADME, organism-based
Liver [8] = assay: Drug uptake in albino F344/DuCrlCrlj rat liver assessed as ng equivalent of CS-1036 at 5 mg/kg, po after 72 hrs by liquid scintillation counting; format: ADME, organism-based
Cerebellum [9] = assay: Drug uptake in albino F344/DuCrlCrlj rat cerebellum at 5 mg/kg, po after 24 hrs by liquid scintillation counting; format: ADME, organism-based
Aorta [10] = assay: Drug uptake in albino F344/DuCrlCrlj rat aorta assessed as ng equivalent of CS-1036 at 5 mg/kg, po after 336 hrs by liquid scintillation counting; format: ADME, organism-based
Thymus = assay: Drug uptake in albino F344/DuCrlCrlj rat thymus at 5 mg/kg, po after 24 hrs by liquid scintillation counting; format: ADME, organism-based
Small intestine = assay: Drug uptake in albino F344/DuCrlCrlj rat small intestine assessed as ng equivalent of CS-1036 at 5 mg/kg, po after 72 hrs by liquid scintillation counting; format: ADME, organism-based
Spleen [11] = assay: Drug uptake in albino F344/DuCrlCrlj rat spleen assessed as ng equivalent of CS-1036 at 5 mg/kg, po after 168 hrs by liquid scintillation counting; format: ADME, organism-based
Plasma = assay: Drug uptake in albino F344/DuCrlCrlj rat plasma at 5 mg/kg, po after 72 hrs by liquid scintillation counting; format: ADME, organism-based
Blood [12] = assay: Drug uptake in albino F344/DuCrlCrlj rat blood at 5 mg/kg, po after 72 hrs by liquid scintillation counting; format: ADME, organism-based; in short: as §1
Cerebellum [13] = assay: Drug uptake in albino F344/DuCrlCrlj rat cerebellum at 5 mg/kg, po after 72 hrs by liquid scintillation counting; format: ADME, organism-based
Aorta [14] = assay: Drug uptake in albino F344/DuCrlCrlj rat aorta at 5 mg/kg, po after 72 hrs by liquid scintillation counting; format: ADME, organism-based
[15] = Drug uptake in albino F344/DuCrlCrlj rat bone marrow assessed as ng equivalent of CS-1036 at 5 mg/kg, po after 4 hrs by liquid scintillation counting; format: ADME, organism-based
Cerebrum [16] = assay: Drug uptake in albino F344/DuCrlCrlj rat cerebrum at 5 mg/kg, po after 1 hr by liquid scintillation counting; format: ADME, organism-based
In short: (§2)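 Single oral [14C]CS-1036 at 5 mg/kg was given to male rats (159–167 g; n = 3). Cerebrum was collected after aortic bleeding at 1, 4, 8, 24, 72, 168 or 336 h, weighed, and homogenized in 2 volumes of saline. A 0.5 ml aliquot was solubilized in Soluene-350 and counted by LSC with external-standard correction. Results are in ng equivalent/g tissue from specific activity and sample weight.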

Aorta [17] = assay: Drug uptake in albino F344/DuCrlCrlj rat aorta assessed as ng equivalent of CS-1036 at 5 mg/kg, po after 4 hrs by liquid scintillation counting; format: ADME, organism-based
[18] = Drug uptake in albino F344/DuCrlCrlj rat eyeball assessed as ng equivalent of CS-1036 at 5 mg/kg, po after 8 hrs by liquid scintillation counting; format: ADME, organism-based
[19] = Drug uptake in albino F344/DuCrlCrlj rat thyroid gland assessed as ng equivalent of CS-1036 at 5 mg/kg, po after 8 hrs by liquid scintillation counting; format: ADME, organism-based
Kidney [20] = assay: Drug uptake in albino F344/DuCrlCrlj rat kidney assessed as ng equivalent of CS-1036 at 5 mg/kg, po after 8 hrs by liquid scintillation counting; format: ADME, organism-based
Cerebrum [21] = assay: Drug uptake in albino F344/DuCrlCrlj rat cerebrum assessed as ng equivalent of CS-1036 at 5 mg/kg, po after 336 hrs by liquid scintillation counting; format: ADME, organism-based; in short: as §2
Lung [22] = assay: Drug uptake in albino F344/DuCrlCrlj rat lung at 5 mg/kg, po after 1 hr by liquid scintillation counting; format: ADME, organism-based
Pancreas [23] = assay: Drug uptake in albino F344/DuCrlCrlj rat pancreas at 5 mg/kg, po after 1 hr by liquid scintillation counting; format: ADME, organism-based
Aorta [24] = assay: Drug uptake in albino F344/DuCrlCrlj rat aorta at 5 mg/kg, po after 1 hr by liquid scintillation counting; format: ADME, organism-based
[25] = Drug uptake in albino F344/DuCrlCrlj rat thyroid gland at 5 mg/kg, po after 168 hrs by liquid scintillation counting; format: ADME, organism-based
Lung [26] = assay: Drug uptake in albino F344/DuCrlCrlj rat lung at 5 mg/kg, po after 168 hrs by liquid scintillation counting; format: ADME, organism-based
Adrenal gland = assay: Drug uptake in albino F344/DuCrlCrlj rat adrenal gland at 5 mg/kg, po after 168 hrs by liquid scintillation counting; format: ADME, organism-based
Pancreas [27] = assay: Drug uptake in albino F344/DuCrlCrlj rat pancreas at 5 mg/kg, po after 168 hrs by liquid scintillation counting; format: ADME, organism-based
[28] = Drug uptake in albino F344/DuCrlCrlj rat epididymis at 5 mg/kg, po after 168 hrs by liquid scintillation counting; format: ADME, organism-based
Kidney [29] = assay: Drug uptake in albino F344/DuCrlCrlj rat kidney at 5 mg/kg, po after 336 hrs by liquid scintillation counting; format: ADME, organism-based
Spleen [30] = assay: Drug uptake in albino F344/DuCrlCrlj rat spleen at 5 mg/kg, po after 336 hrs by liquid scintillation counting; format: ADME, organism-based

Radiolabel recovery (Zone of skin): 33 ngequiv/g
Radiolabel recovery (Blood [1]): 22.1 ngequiv/ml
Radiolabel recovery (Liver [2]): 193 ngequiv/g
Radiolabel recovery [3]: 32.2 ngequiv/g
Radiolabel recovery (Aorta [4]): 57.3 ngequiv/g
Radiolabel recovery (Kidney [5]): 102 ngequiv/g
Radiolabel recovery (Cerebellum [6]): 6.4 ngequiv/g
Radiolabel recovery (Spleen [7]): 6.3 ngequiv/g
Radiolabel recovery (Liver [8]): 629 ngequiv/g
Radiolabel recovery (Cerebellum [9]): 21.1 ngequiv/g
Radiolabel recovery (Aorta [10]): 10.8 ngequiv/g
Radiolabel recovery (Thymus): 53.3 ngequiv/g
Radiolabel recovery (Small intestine): 16.2 ngequiv/g
Radiolabel recovery (Spleen [11]): 6.2 ngequiv/g
Radiolabel recovery (Plasma): 14.5 ngequiv/ml
Radiolabel recovery (Blood [12]): 16.1 ngequiv/ml
Radiolabel recovery (Cerebellum [13]): 9.8 ngequiv/g
Radiolabel recovery (Aorta [14]): 35.8 ngequiv/g
Radiolabel recovery [15]: 7.9 ngequiv/g
Radiolabel recovery (Cerebrum [16]): 8.81 ngequiv/g
Radiolabel recovery (Aorta [17]): 13.3 ngequiv/g
Radiolabel recovery [18]: 18.9 ngequiv/g
Radiolabel recovery [19]: 57.2 ngequiv/g
Radiolabel recovery (Kidney [20]): 1970 ngequiv/g
Radiolabel recovery (Cerebrum [21]): 2.36 ngequiv/g
Radiolabel recovery (Lung [22]): 47.1 ngequiv/g
Radiolabel recovery (Pancreas [23]): 102 ngequiv/g
Radiolabel recovery (Aorta [24]): 50.6 ngequiv/g
Radiolabel recovery [25]: 33.7 ngequiv/g
Radiolabel recovery (Lung [26]): 17.2 ngequiv/g
Radiolabel recovery (Adrenal gland): 78.9 ngequiv/g
Radiolabel recovery (Pancreas [27]): 79.2 ngequiv/g
Radiolabel recovery [28]: 18.5 ngequiv/g
Radiolabel recovery (Kidney [29]): 12 ngequiv/g
Radiolabel recovery (Spleen [30]): 7.81 ngequiv/g
SMILES: C[C@H]1O[C@@H](O[C@H]2[C@H](O)[C@@H](O)[C@@H](O[14C@H]3[14C@H](O)[14CH2]N[14C@@H]3[14CH2]O)O[C@@H]2CO)[C@H](O)[C@@H](O)[C@@H]1O
